# Active and inactive are the calls of the source.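 Rule for the calls: active = compounds whose fitted half-maximal concentration for reducing fibroblast viability is 100 µM or lower; inactive = the rest.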
# Test system: LL 47 lung fibroblast viability, ATP luminescence
# Assay: inhibition of LL 47 lung fibroblast growth, concentration-response curve, selectivity screen for endothelial cell growth inhibitor project, cellular system, ATP luminescence readout (AID 821)
# Outline: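 Test system: human lung fibroblasts, LL 47 line / Amount: 1,150 cells/well / Schedule: 72 h compound treatment at 37 °C after overnight attachment / Technique: CellTiter-Glo luminescence readout of viable cells / Measure: percent viability relative to untreated wells, EC50 via 4-parameter fit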
row,Structure (SMILES),EC50
1,CCCCCCc1cc2cc(-c3nnc(-c4ccccc4)o3)c(=O)oc2cc1O,20.3 µM
2,COC(=O)c1ccc2c(=O)n(Cc3ccco3)c(SCC(=O)Nc3ccc(C)c(Cl)c3)nc2c1,4.07 µM
3,COc1ccc(-c2cc(C#N)nc(N3CCNCC3)n2)cc1,11.8 µM
4,Cc1cc(NC(=O)CSc2nc3c(sc4ccccc43)c(=O)n2CCCN2CCOCC2)n[nH]1,> 10 µM (inactive)
5,COC(=O)Nc1ccc(S(=O)(=O)N2c3ccccc3CCC2C)cc1 (stereo unspecified),12.5 µM
6,COc1ccc(S(=O)(=O)N2N=C(C)Oc3ccccc3C2=O)cc1,19.5 µM
7,CC1=CC(C)(C)Nc2ccc(OC(=O)CN3C(=O)C4CCCCC4C3=O)cc21 (stereo unspecified),12.4 µM
8,Cc1cc(C)n(S(=O)(=O)/C=C/c2ccccc2)n1,9.12 µM
9,O=S(=O)(CCN(CCS(=O)(=O)C(F)(F)F)CC1CCCO1)C(F)(F)F (stereo unspecified),5.88 µM
10,COC(=O)C(CC(=O)c1ccc(Br)cc1)n1ccnc1 (stereo unspecified),14.7 µM
11,COc1cc(/C=C(/C(=O)c2cccs2)c2nc3ccccc3[nH]2)cc(OC)c1O,8.69 µM
12,Cc1sc2nc(SCC(=O)C(C)(C)C)n(Cc3ccco3)c(=O)c2c1C,16.9 µM
13,Cc1cc(NC(=O)c2cc(-c3ccncc3)nc3c(C)cccc23)no1,9.48 µM
14,N#CC(c1ccccc1)c1ccc2c(C(F)(F)F)cc(C(F)(F)F)nc2n1 (stereo unspecified),18 µM
15,O=S1(=O)C=C(Sc2nnc(-c3ccccc3)o2)c2ccccc21,1.71 µM
16,COc1cccc(C(=O)c2sc(NC(C)C)nc2N)c1,16.1 µM
17,Cc1ccc(C(=O)c2c(C)oc3c2C(=O)C(=O)c2ccccc2-3)cc1,3.46 µM
18,COc1ccc(C(=O)C(CN2CCOCC2)c2ccccc2)cc1F (stereo unspecified),5.53 µM
19,O=C(Oc1ccccc1-c1nnco1)c1ccc(Cl)cc1,5.03 µM
20,COc1cc(NC(=O)Nc2cccc(Cl)c2)c(OC)cc1NC(=O)CN1CCCCC1,20.3 µM
21,Oc1c(C(Nc2ccccn2)c2ccccn2)ccc2cccnc12 (stereo unspecified),5.55 µM
22,COCc1cc(CN2CCCC2)c(O)c2ncccc12,11.7 µM
23,O=c1[nH]c2cc3c(cc2cc1C(c1nnnn1Cc1ccccc1)N1CCCCCC1)OCCO3 (stereo unspecified),19.1 µM

row,Structure (SMILES),EC50
1,COc1ccc(-c2ccc(C#N)c(SCC(=O)Nc3sc4c(c3C#N)CCC4)n2)cc1OC,20.1 µM
2,O=[N+]([O-])c1ccc(Sc2cccc3cccnc23)c([N+](=O)[O-])c1,5.03 µM
3,Cc1cc(C)c2ccc(N)nc2c1O,2.82 µM
4,COc1cc(C(=O)Oc2c(CN3CCOCC3)cc(Cl)c3cccnc23)cc(OC)c1OC,4.05 µM
5,CCOC(=O)C(C(C)=O)c1c(Br)c(O)c(O)c2c(C(=O)c3ccc(C)cc3)coc12 (stereo unspecified),8.67 µM
6,CCOc1cccc(-n2nnnc2-c2ccc(OC)cc2)c1,19.9 µM
7,CCOC(=O)CSc1cccc2cccnc12,12.6 µM
8,CC1(C)Cc2ccccc2C(NNC(=O)c2ccccn2)=N1,11.5 µM
9,CCSc1nnc(NC(=O)c2ccccn2)s1,16.5 µM
10,c1ccc2c(c1)oc1c(Nc3ccc(CN4CCOCC4)cc3)ncnc12,17.2 µM
11,O=C(c1ccc(F)cc1)C(CN1CCOCC1)c1ccccc1 (stereo unspecified),6.42 µM
12,N#Cc1cc2sc3nnc(-c4ccncc4)n3c2cc1C#N,15.6 µM
13,Cc1ccc2oc3c(c(=O)c2c1)C(c1cccc(Br)c1)N(Cc1ccco1)C3=O (stereo unspecified),18.3 µM
14,O=C(CN1CCCC1)Nc1ccc(-c2nc3cc(NC(=O)CN4CCCC4)ccc3o2)cc1,7.33 µM
15,O=C(Nc1ccc(-c2nc3c(ccc4ccccc43)o2)cc1)c1ccco1,10.9 µM
16,Oc1c(CN2CCN(c3ccccn3)CC2)cc(Cl)c2cccnc12,5.46 µM
17,CCC(C)(C)n1nnnc1C(c1cc2cc(C)cc(C)c2[nH]c1=O)N1CCN(Cc2ccc3c(c2)OCO3)CC1 (stereo unspecified),9.88 µM
18,O=C(c1nn2c(C(F)(F)F)cc(-c3ccco3)nc2c1Br)N1CCCc2ccccc21,4.78 µM
19,C=CCn1c(SCC(=O)c2c(N)n(CCC)c(=O)n(C)c2=O)nc2sc(CC)cc2c1=O,15.3 µM
20,Cc1cc2c(N=O)c(NO)ccc2[nH]1,2.93 µM
21,CN1CCN(Cc2cc(COCc3ccccc3)c3cccnc3c2O)CC1,2.92 µM
22,Oc1ccccc1/C=N/Nc1nccnc1Cl,2.08 µM
23,Cc1cccc(CS(=O)(=O)c2nnc([C@H](Cc3ccccc3)NC(=O)OC(C)(C)C)o2)c1,16.7 µM

row,Structure (SMILES),EC50
1,CS(=O)(=O)c1nc(-c2cccs2)cc(C(F)(F)F)n1,7.32 µM
2,O=C1C=C(c2ccc(Cl)cc2)C(=O)N1Nc1ccccc1,14.9 µM
3,Cc1ccc(C2Oc3ccccc3C3=C2C(c2cccs2)n2ncnc2N3)cc1 (stereo unspecified),19.1 µM
4,CCc1ccc(-c2nc(CN3CCC(C(=O)N4CCN(c5ccccc5)CC4)CC3)c(C)o2)cc1,18.7 µM
5,CC(C)=CCC/C(C)=C/CCC(C)NCCN1CCNCC1 (stereo unspecified),10.4 µM
6,O=c1[nH]c2ccccc2n1C1CCN(CCCC(c2ccc(F)cc2)c2ccc(F)cc2)CC1,13.6 µM
7,O=C(Nc1ccc(N2CCOCC2)cc1)Nc1ccc2nc(-c3ccco3)c(-c3ccco3)nc2c1,2.18 µM
8,O=C(Nc1cccnc1)c1ccc(Br)s1,13.1 µM
9,Cc1cccc(NC(=O)Nc2cccc(Oc3c(F)c(F)c(F)c(F)c3F)c2)c1,17.5 µM
10,CCCc1[nH]nc2c1C(c1ccc(Br)s1)C(C#N)=C(N)O2 (stereo unspecified),9.62 µM
11,O=C(CSc1cccc2cccnc12)N1CCCC1,12.7 µM
12,CC(C)COC(=O)c1ccc2c(c1O)C(=O)c1ccccc1C2=O,17.9 µM
13,CCOC(=O)/C=C/S(=O)(=O)c1ccc(NC(C)=O)cc1,6.96 µM
14,c1ccc(-c2noc(-c3ccc4c(c3)OCO4)n2)nc1,10.5 µM
15,CCOc1ccccc1-n1c(CN2CCN(C(=O)c3ccco3)CC2)nc2ccccc2c1=O,5.7 µM
16,O=C(Oc1cccc2cccnc12)c1cccs1,4.21 µM
17,CCn1c(SCC(=O)Nc2cc(C)on2)nc2sc3c(c2c1=O)CCCC3,> 10 µM (inactive)
18,Fc1ccc2c(Cl)c(-c3nnc(-c4cccs4)o3)sc2c1,11.4 µM
19,Cc1cc(C)c2oc(-c3ccc(Cl)c(NC(=O)c4ccc(C#N)cc4F)c3)nc2c1,6.89 µM
20,COCc1cc(=O)[nH]c(Nc2nc(C)c3ccccc3n2)n1,20.3 µM
21,O=C1CSC(=S)N1Cc1cccnc1,9.72 µM
22,CCC(C)(C)NC(=O)C(c1ccc(C)o1)N(Cc1cccs1)C(=O)Cn1nnc2ccccc21 (stereo unspecified),13.9 µM
23,Oc1c(I)cc(Cl)c2cccnc12,11.4 µM

row,Structure (SMILES),EC50
1,CN1CCN(CCCN2c3ccccc3Sc3ccc(C(F)(F)F)cc32)CC1,17.9 µM
2,c1ccc(-c2nc3nonc3nc2-c2ccccc2)cc1,15.2 µM
3,CCCCS(=O)(=O)/C=C\C=C/S(=O)(=O)CCCC,0.936 µM
4,CN=C1c2cc3cc(OC)ccc3n2CCN1Cc1ccccc1,18.1 µM
5,COc1ccc(C(=O)Nc2ccccc2C(=O)N(Cc2ccco2)C(C(N)=O)C(C)C)cc1 (stereo unspecified),17.4 µM
6,Cc1nn(-c2nc3ccccc3s2)c(N)c1Sc1ccc(F)cc1,12.8 µM
7,CCOC(=O)c1sc2nc(C(C)C)c3c(c2c1N)CC(C)(C)OC3,12.4 µM
8,CC1CC(C)CN(S(=O)(=O)c2ccc(C(=O)Nc3nnc(-c4cccs4)o3)cc2)C1 (stereo unspecified),8.61 µM
9,Cc1cc(C)n(-c2nc3ccccc3c(=O)n2OCC(=O)OCc2ccccc2)n1,4 µM
10,C#CCn1c(=NC(=O)c2ccc(Br)s2)sc2cccc(OC)c21,20.1 µM
11,O=c1c(Cl)c(NCCCO)cnn1-c1nc2ccccc2[nH]1,6.3 µM
12,COc1ccc(CC(=O)Nc2ccc(-c3nnc(-c4ccc(C)cc4)o3)cc2)cc1,12.8 µM
13,Cc1ccccc1-c1nc(CN2CCC(C(=O)NCCCN3CC(C)CC(C)C3)CC2)c(C)o1 (stereo unspecified),10.6 µM
14,CC1(C)Cc2c(c(N3CCOCC3)nc3snc(N)c23)CO1,10.9 µM
15,CN(C)C(=O)CSc1cccc2cccnc12,13.7 µM
16,O=C(C#Cc1cccc([N+](=O)[O-])c1)c1ccccc1,18.5 µM
17,COc1ccc(NC(=O)/C(Cl)=C(/Cl)S(=O)(=O)Cc2ccccc2)cn1,6.19 µM
18,O=C(NNC(=O)c1ccc([N+](=O)[O-])o1)c1ccccc1,11.7 µM
19,Cc1ccc(-c2nn3c(C)nnc3s2)cc1NC(=O)c1ccc(-c2cccc(Cl)c2)o1,13.1 µM
20,Cc1ccc(C)n1NC(=O)c1ccccc1O,10.3 µM
21,COc1cccc(C(=O)Oc2c(CN3CCOCC3)cc(Cl)c3cccnc23)c1,5.95 µM
22,C=CCOC(=O)C1=C(C)NC(SCC(=O)Nc2ccc(C)c(Cl)c2)=C(C#N)C1c1ccco1 (stereo unspecified),7.76 µM
23,COc1ccc(C2=Nn3c(nnc3C3CCCCC3)SC2)cc1OC,14.1 µM

row,Structure (SMILES),EC50
1,CC1=NOC(=O)/C1=C/c1ccc(-c2ccc(Cl)cc2)o1,13.9 µM
2,COc1ccc(N2C(=O)CC(Sc3nnc(-c4ccccc4)o3)C2=O)cc1 (stereo unspecified),13.2 µM
3,Cc1ccccc1CS(=O)(=O)c1nnc([C@H](Cc2ccccc2)NC(=O)OC(C)(C)C)o1,13.1 µM
4,CCOC(=O)c1c(NC(=O)CSc2nc(C)cc(C)c2C#N)sc(C(C)=O)c1C,13.5 µM
5,O=C1CC(c2ccco2)Cc2nc(Nc3nc(-c4ccccc4)c4ccccc4n3)ncc21 (stereo unspecified),14 µM
6,CCOc1cc(N2CCOCC2)c(OCC)cc1NC(=O)COc1cccc2cccnc12,6.41 µM
7,CCOC(=O)c1cnc(-n2nc(C)cc2C)nc1NCCc1ccccc1,14.2 µM
8,Cc1sc2ncnc(NCC(C)(C)N3CCOCC3)c2c1C,> 10 µM (inactive)
9,Cc1cccc(N2CCN(C(=O)Cn3sc4nc(C)cc(C)c4c3=O)CC2C)c1 (stereo unspecified),9.93 µM
10,N=c1c2c(ncn1CCN1CCOCC1)Oc1ccc3ccccc3c1C2c1ccccc1 (stereo unspecified),17.5 µM
11,CCC(=O)OCCNc1cc(Sc2nc3ccccc3s2)c2nonc2c1[N+](=O)[O-],6.76 µM
12,COc1ccc(OC)c(CCNC(=O)Cn2sc3nc(C)cc(C)c3c2=O)c1,11.7 µM
13,COC(=O)C1=C(O)/C(=C\c2ccc(CNC(=O)C(=O)Nc3ccc(C)cc3)o2)N=C1C,9.27 µM
14,O=C(Oc1cccc2cccnc12)c1ccc2c(c1)OCCO2,6.78 µM
15,CCc1ccc2c(c1)/C(=C/C(=O)c1cccs1)C(=O)N2,3.48 µM
16,N#CCC(=O)Nc1ncn(Cc2ccccc2Cl)n1,19.7 µM
17,COc1ccc(-n2nnnc2S(=O)(=O)CC(=O)N2CCCCC2)cc1,6.12 µM
18,CCN(CC)CCn1c(=N)n(CCOc2ccccc2)c2ccccc21,10.7 µM
19,CCN(CCNC(=O)C1CCN(Cc2nc(-c3ccc(Cl)cc3)oc2C)CC1)c1ccccc1,17.8 µM
